Test results published in ChEMBL document CHEMBL4689842, “EUbOPEN Chemogenomics Library wave 1” (2021).

System: HEK-293T
Experiment: Multiplex assay against HEK293T;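 as to Population Tubulin-Different-Phenotype (%): share of the cells with healthy nuclei that show this phenotype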
Assay type: toxicity, cell-based
Details: human
Procedure, shortened: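 Live cells were stained at seeding with Hoechst33342, BioTracker Green Microtubule Cytoskeleton Dye, MitoTracker Red and Annexin V Alexa Fluor 680. Following compound addition, they were imaged on a CQ1 microscope at 37°C and 5% CO2 and gated by CellPathfinder machine learning into Hoechst high-intensity objects or normal cells, with normal cells split into healthy, pyknosed or fragmented nuclei and pyknosed cells into mitotic or apoptotic. Tubulin, mitochondrial-mass and membrane-permeability phenotypes are per cents of healthy-nucleus cells.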

[1] = 12 h, 1 µM, compound concentration 1 uM, replicate 1
[2] = 12 h, 1 µM, compound concentration 1 uM, replicate 2
[3] = 12 h, 10 µM, compound concentration 10 uM, replicate 1
[4] = 12 h, 10 µM, compound concentration 10 uM, replicate 2
[5] = 24 h, 1 µM, compound concentration 1 uM, replicate 1
[6] = 24 h, 1 µM, compound concentration 1 uM, replicate 2
[7] = 24 h, 10 µM, compound concentration 10 uM, replicate 1
[8] = 24 h, 10 µM, compound concentration 10 uM, replicate 2

With `CCn1cc(-c2ccnc3[nH]c(-c4cccc(CN(C)C)c4)cc23)c(-c2ccc(NC(=O)N(C)C)cc2)n1` [GSK-1070916] the “Population Apoptotic (%)” value [1] was 17%, the “Population Fragmented Nuclei (%)” value [1] was 16% and the “Population Healthy Nuclei (%)” value [1] was 64%. For the same compound, the “Population Hoechst High Intensity Objects (%)” value [1] was 11%, the “Population Membrane Permeable-Phenotype (%)” value [1] was 16% and the “Population Mitochondria Different-Phenotype (%)” value [1] was 9%. For the same compound, the “Population Mitotic Cells (%)” value [1] was 82%, the “Population Normal (%)” value [1] was 88% and the “Population Pyknosed Nuclei (%)” value [1] was 18%. The “Population Tubulin-Different-Phenotype (%)” value [1] was 18%, the “Total Cell Count” value [1] was 676 and the “Population Apoptotic (%)” value [2] was 8%. The “Population Fragmented Nuclei (%)” value [2] was 6%, the “Population Healthy Nuclei (%)” value [2] was 84% and the “Population Hoechst High Intensity Objects (%)” value [2] was 2%. The “Population Membrane Permeable-Phenotype (%)” value [2] was 9%, the “Population Mitochondria Different-Phenotype (%)” value [2] was 13% and the “Population Mitotic Cells (%)” value [2] was 91%. The “Population Normal (%)” value [2] was 97%, the “Population Pyknosed Nuclei (%)” value [2] was 8% and the “Population Tubulin-Different-Phenotype (%)” value [2] was 36%. For the same compound, the “Total Cell Count” value [2] was 1405, the “Population Apoptotic (%)” value [3] was 28% and the “Population Fragmented Nuclei (%)” value [3] was 14%. For the same compound, the “Population Healthy Nuclei (%)” value [3] was 49%, the “Population Hoechst High Intensity Objects (%)” value [3] was 24% and the “Population Membrane Permeable-Phenotype (%)” value [3] was 16%. For the same compound, the “Population Mitochondria Different-Phenotype (%)” value [3] was 32%, the “Population Mitotic Cells (%)” value [3] was 71% and the “Population Normal (%)” value [3] was 75%. The “Population Pyknosed Nuclei (%)” value [3] was 35%, the “Population Tubulin-Different-Phenotype (%)” value [3] was 91% and the “Total Cell Count” value [3] was 688. For the same compound, the “Population Apoptotic (%)” value [4] was 8%, the “Population Fragmented Nuclei (%)” value [4] was 1% and the “Population Healthy Nuclei (%)” value [4] was 81%. For the same compound, the “Population Hoechst High Intensity Objects (%)” value [4] was 10%, the “Population Membrane Permeable-Phenotype (%)” value [4] was 14% and the “Population Mitochondria Different-Phenotype (%)” value [4] was 37%. For the same compound, the “Population Mitotic Cells (%)” value [4] was 91%, the “Population Normal (%)” value [4] was 89% and the “Population Pyknosed Nuclei (%)” value [4] was 17%. The “Population Tubulin-Different-Phenotype (%)” value [4] was 99%, the “Total Cell Count” value [4] was 1174 and the “Population Apoptotic (%)” value [5] was 15%. For the same compound, the “Population Fragmented Nuclei (%)” value [5] was 13%, the “Population Healthy Nuclei (%)” value [5] was 73% and the “Population Hoechst High Intensity Objects (%)” value [5] was 8%. For the same compound, the “Population Membrane Permeable-Phenotype (%)” value [5] was 18%, the “Population Mitochondria Different-Phenotype (%)” value [5] was 6% and the “Population Mitotic Cells (%)” value [5] was 84%. For the same compound, the “Population Normal (%)” value [5] was 91%, the “Population Pyknosed Nuclei (%)” value [5] was 12% and the “Population Tubulin-Different-Phenotype (%)” value [5] was 37%. The “Total Cell Count” value [5] was 672, the “Population Apoptotic (%)” value [6] was 3% and the “Population Fragmented Nuclei (%)” value [6] was 9%. For the same compound, the “Population Healthy Nuclei (%)” value [6] was 85%, the “Population Hoechst High Intensity Objects (%)” value [6] was 5% and the “Population Membrane Permeable-Phenotype (%)” value [6] was 12%. For the same compound, the “Population Mitochondria Different-Phenotype (%)” value [6] was 3%, the “Population Mitotic Cells (%)” value [6] was 96% and the “Population Normal (%)” value [6] was 94%. The “Population Pyknosed Nuclei (%)” value [6] was 5%, the “Population Tubulin-Different-Phenotype (%)” value [6] was 43% and the “Total Cell Count” value [6] was 1602. For the same compound, the “Population Apoptotic (%)” value [7] was 31%, the “Population Fragmented Nuclei (%)” value [7] was 17% and the “Population Healthy Nuclei (%)” value [7] was 57%. The “Population Hoechst High Intensity Objects (%)” value [7] was 33%, the “Population Membrane Permeable-Phenotype (%)” value [7] was 9% and the “Population Mitochondria Different-Phenotype (%)” value [7] was 42%. The “Population Mitotic Cells (%)” value [7] was 68%, the “Population Normal (%)” value [7] was 66% and the “Population Pyknosed Nuclei (%)” value [7] was 24%. The “Population Tubulin-Different-Phenotype (%)” value [7] was 89%, the “Total Cell Count” value [7] was 562 and the “Population Apoptotic (%)” value [8] was 10%. The “Population Fragmented Nuclei (%)” value [8] was 3%, the “Population Healthy Nuclei (%)” value [8] was 84% and the “Population Hoechst High Intensity Objects (%)” value [8] was 17%. For the same compound, the “Population Membrane Permeable-Phenotype (%)” value [8] was 18%, the “Population Mitochondria Different-Phenotype (%)” value [8] was 39% and the “Population Mitotic Cells (%)” value [8] was 89%. For the same compound, the “Population Normal (%)” value [8] was 82%, the “Population Pyknosed Nuclei (%)” value [8] was 11% and the “Population Tubulin-Different-Phenotype (%)” value [8] was 98%. The “Total Cell Count” value [8] was 1112.
For `COC(=N)c1nc2ccc3ncnc(Nc4ccc(OC)cc4F)c3c2s1`, the “Population Apoptotic (%)” value [1] was 15%, the “Population Fragmented Nuclei (%)” value [1] was 16% and the “Population Healthy Nuclei (%)” value [1] was 53%. For the same compound, the “Population Hoechst High Intensity Objects (%)” value [1] was 21%, the “Population Membrane Permeable-Phenotype (%)” value [1] was 3% and the “Population Mitochondria Different-Phenotype (%)” value [1] was 12%. For the same compound, the “Population Mitotic Cells (%)” value [1] was 84%, the “Population Normal (%)” value [1] was 78% and the “Population Pyknosed Nuclei (%)” value [1] was 29%. For the same compound, the “Population Tubulin-Different-Phenotype (%)” value [1] was 5%, the “Total Cell Count” value [1] was 546 and the “Population Apoptotic (%)” value [2] was 24%. The “Population Fragmented Nuclei (%)” value [2] was 4%, the “Population Healthy Nuclei (%)” value [2] was 87% and the “Population Hoechst High Intensity Objects (%)” value [2] was 5%. For the same compound, the “Population Membrane Permeable-Phenotype (%)” value [2] was 0%, the “Population Mitochondria Different-Phenotype (%)” value [2] was 21% and the “Population Mitotic Cells (%)” value [2] was 75%. For the same compound, the “Population Normal (%)” value [2] was 94%, the “Population Pyknosed Nuclei (%)” value [2] was 7% and the “Population Tubulin-Different-Phenotype (%)” value [2] was 9%. The “Total Cell Count” value [2] was 1072, the “Population Apoptotic (%)” value [3] was 19% and the “Population Fragmented Nuclei (%)” value [3] was 10%. The “Population Healthy Nuclei (%)” value [3] was 66%, the “Population Hoechst High Intensity Objects (%)” value [3] was 10% and the “Population Mitochondria Different-Phenotype (%)” value [3] was 6%. The “Population Mitotic Cells (%)” value [3] was 80%, the “Population Normal (%)” value [3] was 89% and the “Population Pyknosed Nuclei (%)” value [3] was 22%. For the same compound, the “Population Tubulin-Different-Phenotype (%)” value [3] was 4%, the “Total Cell Count” value [3] was 552 and the “Population Apoptotic (%)” value [4] was 4%. The “Population Fragmented Nuclei (%)” value [4] was 6%, the “Population Healthy Nuclei (%)” value [4] was 88% and the “Population Hoechst High Intensity Objects (%)” value [4] was 3%. For the same compound, the “Population Membrane Permeable-Phenotype (%)” value [4] was 2%, the “Population Mitochondria Different-Phenotype (%)” value [4] was 8% and the “Population Mitotic Cells (%)” value [4] was 95%. The “Population Normal (%)” value [4] was 96%, the “Population Pyknosed Nuclei (%)” value [4] was 5% and the “Population Tubulin-Different-Phenotype (%)” value [4] was 6%. For the same compound, the “Total Cell Count” value [4] was 1236, the “Population Apoptotic (%)” value [5] was 19% and the “Population Fragmented Nuclei (%)” value [5] was 14%. The “Population Healthy Nuclei (%)” value [5] was 71%, the “Population Hoechst High Intensity Objects (%)” value [5] was 11% and the “Population Membrane Permeable-Phenotype (%)” value [5] was 3%. For the same compound, the “Population Mitochondria Different-Phenotype (%)” value [5] was 7%, the “Population Mitotic Cells (%)” value [5] was 80% and the “Population Normal (%)” value [5] was 88%. The “Population Pyknosed Nuclei (%)” value [5] was 13%, the “Population Tubulin-Different-Phenotype (%)” value [5] was 12% and the “Total Cell Count” value [5] was 573. The “Population Apoptotic (%)” value [6] was 17%, the “Population Healthy Nuclei (%)” value [6] was 82% and the “Population Hoechst High Intensity Objects (%)” value [6] was 5%. For the same compound, the “Population Mitochondria Different-Phenotype (%)” value [6] was 4%, the “Population Mitotic Cells (%)” value [6] was 82% and the “Population Normal (%)” value [6] was 94%. For the same compound, the “Population Pyknosed Nuclei (%)” value [6] was 2%, the “Population Tubulin-Different-Phenotype (%)” value [6] was 19% and the “Total Cell Count” value [6] was 1668. The “Population Apoptotic (%)” value [7] was 16%, the “Population Fragmented Nuclei (%)” value [7] was 9% and the “Population Healthy Nuclei (%)” value [7] was 82%. For the same compound, the “Population Hoechst High Intensity Objects (%)” value [7] was 8%, the “Population Membrane Permeable-Phenotype (%)” value [7] was 7% and the “Population Mitochondria Different-Phenotype (%)” value [7] was 2%. For the same compound, the “Population Mitotic Cells (%)” value [7] was 83%, the “Population Normal (%)” value [7] was 91% and the “Population Pyknosed Nuclei (%)” value [7] was 8%. For the same compound, the “Population Tubulin-Different-Phenotype (%)” value [7] was 8%, the “Total Cell Count” value [7] was 657 and the “Population Apoptotic (%)” value [8] was 4%. The “Population Fragmented Nuclei (%)” value [8] was 20%, the “Population Healthy Nuclei (%)” value [8] was 77% and the “Population Hoechst High Intensity Objects (%)” value [8] was 3%. The “Population Membrane Permeable-Phenotype (%)” value [8] was 4%, the “Population Mitotic Cells (%)” value [8] was 95% and the “Population Normal (%)” value [8] was 96%. The “Population Pyknosed Nuclei (%)” value [8] was 2%, the “Population Tubulin-Different-Phenotype (%)” value [8] was 5% and the “Total Cell Count” value [8] was 2058.
